In one data set the test system is A-431. The data set is described as follows: Antiproliferative activity against human A431 cells after 72 hrs by Celltiter-Glo assay. In kind it is functional. The settings on record: A-431, 72 h. In outline: (§1)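 Cells seeded at 3000/well in 96-well plates, exposed to serially diluted compound for 72 h at 37 °C, 5% CO2. Viability read by CellTiter-Glo luminescence and normalized to DMSO control. GI50 derived from curve fit, mean of three independent measurements. Culture media: DMEM/10% FBS for adherent lines; IMDM for MV4-11 and MEC-1/2; RPMI 1640 for suspension lines and CHL.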

Another data set relates to OCI-AML-3. Kind of data set: Antiproliferative activity against human OCI-AML3 cells after 72 hrs by Celltiter-Glo assay. The settings on record: OCI-AML-3, 72 h. In kind it is functional. In outline: as §1
(In general: In ATP-based viability assays light output follows the ATP content of the culture.)

Data set [1] is described as follows: MRT (0 to infinity) in beagle dog at 10 mg/kg, po by LC-MS/MS analysis. Format: ADME, organism-based, Canis lupus familiaris. Particulars: in vivo.
Data set [2] concerns Tyrosine-protein kinase ABL1 (Homo sapiens), P00519 [F317I]. The data set is described as follows: Binding affinity to human non-phosphorylated ABL1 F317I mutant (S229 to K512 residues) expressed in mammalian expression system assessed as remaining unbound target protein level at 1000 nM by Kinomescan method relative to control. In outline: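 KINOMEscan competition-binding profiling across the panel of 468 kinases and mutants, with inhibitor tested at 1 μM. Binding is expressed as percent of control, with DMSO as the reference control.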

In data set [3] the test system is Tyrosine-protein kinase ABL1 (Homo sapiens), P00519 [T315I]. Kind of data set: Binding affinity to human phosphorylated ABL1 T315I mutant (S229 to K512 residues) expressed in mammalian expression system assessed as remaining unbound target protein level at 1000 nM by Kinomescan method relative to control. In outline: (§2)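 Single-point competition binding screen across a panel of 468 kinases and mutants, with the inhibitor at 1 μM. Binding is read out as percent of a DMSO control, and targets below 1 percent control were classed as strong binders.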

Data set [4] addresses Serine/threonine-protein kinase BRSK1 (Homo sapiens) (UniProt Q8TDC3). Kind of data set: Binding affinity to wild-type human partial length BRSK1 (M1 to E754 residues) expressed in bacterial expression system assessed as remaining unbound target protein level at 1000 nM by Kinomescan method relative to control. In outline:
(§3)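 Profiled in a KINOMEscan binding panel with the inhibitor at a single concentration of 1 μM. Binding to each kinase was read out as percent of control, relative to a DMSO control. Strong binders were defined as those with a percent control value below 1.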

In data set [5] the target is Macrophage colony-stimulating factor 1 receptor (Homo sapiens) (UniProt P07333). The data set is described as follows: Binding affinity to wild-type human partial length CSF1R (I564 to S939 residues) expressed in bacterial expression system assessed as remaining unbound target protein level at 1000 nM by Kinomescan method relative to control.
Data set [6] has as its target Casein kinase I isoform alpha-like (Homo sapiens) (UniProt Q8N752). The data set is described as follows: Binding affinity to wild-type human full length CSNK1A1L (M1 to N337 residues) expressed in bacterial expression system assessed as remaining unbound target protein level at 1000 nM by Kinomescan method relative to control. In outline:
as §2

Data set [7] addresses Death-associated protein kinase 3 (Homo sapiens) (UniProt O43293). Kind of data set: Binding affinity to wild-type human partial length DAPK3 (M1 to A277 residues) expressed in bacterial expression system assessed as remaining unbound target protein level at 1000 nM by Kinomescan method relative to control. In outline:
(§4)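 KINOMEscan binding panel of 468 kinases/mutants. Inhibitor was tested at a single concentration of 1 μM. Binding is reported as percent of control, defined relative to a DMSO control.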

Data set [8] concerns the target Serine/threonine-protein kinase DCLK3 (Homo sapiens) (UniProt Q9C098). Kind of data set: Binding affinity to wild-type human partial length DCAMKL3 (E140 to V628 residues) expressed in bacterial expression system assessed as remaining unbound target protein level at 1000 nM by Kinomescan method relative to control.
For data set [9], the target named is Dual specificity tyrosine-phosphorylation-regulated kinase 1A (Homo sapiens) (UniProt Q13627). The data set is described as follows: Binding affinity to wild-type human partial length DYRK1A (H129 to S509 residues) expressed in mammalian expression system assessed as remaining unbound target protein level at 1000 nM by Kinomescan method relative to control. In outline:
as §4

Data set [10] deals with Tyrosine-protein kinase Lyn (Homo sapiens) (UniProt P07948). Kind of data set: Binding affinity to wild-type human partial length LYN (C219 to Q511 residues) expressed in bacterial expression system assessed as remaining unbound target protein level at 1000 nM by Kinomescan method relative to control. In outline: as §4
The target in data set [11] is Hepatocyte growth factor receptor (Homo sapiens) (UniProt P08581). The data set is described as follows: Binding affinity to wild-type human partial length MET (D1010 to S1367 residues) expressed in bacterial expression system assessed as remaining unbound target protein level at 1000 nM by Kinomescan method relative to control.
The target of data set [12] is Dual specificity mitogen-activated protein kinase kinase 7 (Homo sapiens) (UniProt O14733). The data set is described as follows: Binding affinity to wild-type human full length MKK7 (M1 to R419 residues) expressed in mammalian expression system assessed as remaining unbound target protein level at 1000 nM by Kinomescan method relative to control. In outline: as §2

In data set [13] the target is Phosphorylase b kinase gamma catalytic chain, liver/testis isoform (Homo sapiens) (UniProt P15735). Kind of data set: Binding affinity to wild-type human partial length PHKG2 (M1 to W300 residues) expressed in bacterial expression system assessed as remaining unbound target protein level at 1000 nM by Kinomescan method relative to control. In outline: as §4
Data set [14] addresses cAMP-dependent protein kinase catalytic subunit beta (Homo sapiens) (UniProt P22694). Kind of data set: Binding affinity to wild-type human full length PKAC-beta (M1 to F351 residues) expressed in bacterial expression system assessed as remaining unbound target protein level at 1000 nM by Kinomescan method relative to control. In outline:
as §3

Data set [15] deals with Serine/threonine-protein kinase RIO1 (Homo sapiens) (UniProt Q9BRS2). Kind of data set: Binding affinity to wild-type human full length RIOK1 (M1 to K568 residues) expressed in bacterial expression system assessed as remaining unbound target protein level at 1000 nM by Kinomescan method relative to control. In outline: as §3
The target of data set [16] is Ribosomal protein S6 kinase alpha-4 (Homo sapiens) (UniProt O75676). Kind of data set: Binding affinity to wild-type human partial length N-terminal RPS6KA4 kinase domain 1 expressed in bacterial expression system assessed as remaining unbound target protein level at 1000 nM by Kinomescan method relative to control.
Data set [17] concerns the target Serine/threonine-protein kinase WNK3 (Homo sapiens) (UniProt Q9BYP7). The data set is described as follows: Binding affinity to wild-type human partial length WNK3 (M1 to D434 residues) expressed in mammalian expression system assessed as remaining unbound target protein level at 1000 nM by Kinomescan method relative to control.
The target of another data set is CDK2/Cyclin A2 (Homo sapiens, UniProt P24941). Kind of data set: Inhibition of recombinant full length His-tagged human CDK2/CyclinA expressed in baculovirus expression system.
Data set [18] has as its system Mitogen-activated protein kinase kinase kinase 12 (DLK). Kind of data set: Binding affinity to wild-type human full length DLK (M1 to P859 residues) expressed in mammalian expression system assessed as remaining unbound target protein level at 1000 nM by Kinomescan method relative to control.

pIC50: −log10 of the molar value.

The term GI50 denotes the concentration that inhibits growth by half. A word on the MRT inf: it is a mean duration of stay, worked out from the concentration-time curve. For orientation: pIC50 means −log10 of the IC50, conventionally taken in molar units.

Serine/threonine-protein kinase WNK3 (Homo sapiens), sequence (Q9BYP7 whole entry, the tested form may be a part): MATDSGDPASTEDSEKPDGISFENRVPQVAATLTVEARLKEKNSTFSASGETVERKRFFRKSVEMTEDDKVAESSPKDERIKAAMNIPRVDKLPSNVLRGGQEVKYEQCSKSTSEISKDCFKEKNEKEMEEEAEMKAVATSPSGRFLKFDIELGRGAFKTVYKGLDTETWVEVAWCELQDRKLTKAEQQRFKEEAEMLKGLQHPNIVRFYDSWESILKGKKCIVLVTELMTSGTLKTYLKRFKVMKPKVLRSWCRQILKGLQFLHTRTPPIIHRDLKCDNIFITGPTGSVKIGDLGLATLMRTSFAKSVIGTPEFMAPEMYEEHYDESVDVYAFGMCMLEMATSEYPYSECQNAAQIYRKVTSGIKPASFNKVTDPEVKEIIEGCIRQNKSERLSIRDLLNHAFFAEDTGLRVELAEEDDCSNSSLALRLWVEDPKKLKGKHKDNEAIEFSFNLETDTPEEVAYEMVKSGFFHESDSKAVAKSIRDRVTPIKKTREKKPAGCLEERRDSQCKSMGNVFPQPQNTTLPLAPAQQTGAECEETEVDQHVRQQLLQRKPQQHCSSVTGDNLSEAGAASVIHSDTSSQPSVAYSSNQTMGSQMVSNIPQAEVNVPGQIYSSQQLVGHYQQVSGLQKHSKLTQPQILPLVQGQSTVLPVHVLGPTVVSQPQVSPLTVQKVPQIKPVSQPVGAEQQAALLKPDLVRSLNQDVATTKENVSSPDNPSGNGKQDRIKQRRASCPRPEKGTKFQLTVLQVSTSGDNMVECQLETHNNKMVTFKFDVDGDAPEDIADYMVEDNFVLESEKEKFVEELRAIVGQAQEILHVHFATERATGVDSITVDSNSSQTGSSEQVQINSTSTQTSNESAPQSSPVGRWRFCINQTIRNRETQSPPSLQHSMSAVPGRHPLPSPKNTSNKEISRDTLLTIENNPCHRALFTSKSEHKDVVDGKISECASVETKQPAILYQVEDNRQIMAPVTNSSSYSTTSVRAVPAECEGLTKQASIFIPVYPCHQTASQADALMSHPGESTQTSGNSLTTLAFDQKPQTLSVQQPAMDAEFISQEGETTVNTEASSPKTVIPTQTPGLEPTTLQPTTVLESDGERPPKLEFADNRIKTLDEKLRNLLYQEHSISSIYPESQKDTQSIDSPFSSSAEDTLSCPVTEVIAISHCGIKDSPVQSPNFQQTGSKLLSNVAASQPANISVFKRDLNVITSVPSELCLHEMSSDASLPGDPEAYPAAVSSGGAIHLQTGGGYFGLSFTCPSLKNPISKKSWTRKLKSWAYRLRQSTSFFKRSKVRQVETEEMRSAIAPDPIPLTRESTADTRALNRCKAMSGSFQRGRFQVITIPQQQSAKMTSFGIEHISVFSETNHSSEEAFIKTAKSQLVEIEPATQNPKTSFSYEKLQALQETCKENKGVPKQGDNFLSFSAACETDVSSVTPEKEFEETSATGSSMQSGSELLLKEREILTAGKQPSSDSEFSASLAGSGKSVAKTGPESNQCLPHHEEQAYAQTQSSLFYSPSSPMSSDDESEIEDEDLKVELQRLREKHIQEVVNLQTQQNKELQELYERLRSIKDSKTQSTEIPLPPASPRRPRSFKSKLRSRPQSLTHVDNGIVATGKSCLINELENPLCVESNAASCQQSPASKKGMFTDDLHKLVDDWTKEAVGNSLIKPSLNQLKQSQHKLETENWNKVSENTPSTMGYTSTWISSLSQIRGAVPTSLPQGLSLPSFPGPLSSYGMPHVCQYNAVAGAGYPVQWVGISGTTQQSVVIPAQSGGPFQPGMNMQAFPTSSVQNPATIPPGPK
Death-associated protein kinase 3 (Homo sapiens), sequence (O43293 whole entry, looked up, the tested form may be a part): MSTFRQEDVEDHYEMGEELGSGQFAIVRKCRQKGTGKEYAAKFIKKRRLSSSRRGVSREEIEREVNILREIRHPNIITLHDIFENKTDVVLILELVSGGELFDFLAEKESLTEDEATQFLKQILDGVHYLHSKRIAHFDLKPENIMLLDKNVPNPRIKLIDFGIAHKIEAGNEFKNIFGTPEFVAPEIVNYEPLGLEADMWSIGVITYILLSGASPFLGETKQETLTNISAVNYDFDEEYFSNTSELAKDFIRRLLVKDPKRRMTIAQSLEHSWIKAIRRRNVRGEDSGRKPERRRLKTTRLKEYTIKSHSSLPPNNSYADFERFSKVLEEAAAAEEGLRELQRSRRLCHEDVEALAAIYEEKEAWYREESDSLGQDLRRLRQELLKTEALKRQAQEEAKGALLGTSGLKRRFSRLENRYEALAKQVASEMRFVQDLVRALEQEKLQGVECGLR
Phosphorylase b kinase gamma catalytic chain, liver/testis isoform (Homo sapiens), sequence (P15735 whole entry, the tested form may be a part, canonical isoform): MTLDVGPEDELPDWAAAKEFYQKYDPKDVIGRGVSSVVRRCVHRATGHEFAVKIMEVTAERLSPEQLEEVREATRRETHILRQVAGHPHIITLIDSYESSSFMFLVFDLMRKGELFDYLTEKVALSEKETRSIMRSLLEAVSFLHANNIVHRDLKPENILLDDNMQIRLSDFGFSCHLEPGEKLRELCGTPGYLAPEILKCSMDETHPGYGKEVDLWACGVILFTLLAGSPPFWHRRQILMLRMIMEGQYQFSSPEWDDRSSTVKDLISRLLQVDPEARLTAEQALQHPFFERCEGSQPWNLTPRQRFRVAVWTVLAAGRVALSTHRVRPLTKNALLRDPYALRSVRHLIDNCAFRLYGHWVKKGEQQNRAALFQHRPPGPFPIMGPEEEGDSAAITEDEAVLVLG
Dual specificity mitogen-activated protein kinase kinase 7 (Homo sapiens), sequence (O14733 whole entry, the tested form may be a part): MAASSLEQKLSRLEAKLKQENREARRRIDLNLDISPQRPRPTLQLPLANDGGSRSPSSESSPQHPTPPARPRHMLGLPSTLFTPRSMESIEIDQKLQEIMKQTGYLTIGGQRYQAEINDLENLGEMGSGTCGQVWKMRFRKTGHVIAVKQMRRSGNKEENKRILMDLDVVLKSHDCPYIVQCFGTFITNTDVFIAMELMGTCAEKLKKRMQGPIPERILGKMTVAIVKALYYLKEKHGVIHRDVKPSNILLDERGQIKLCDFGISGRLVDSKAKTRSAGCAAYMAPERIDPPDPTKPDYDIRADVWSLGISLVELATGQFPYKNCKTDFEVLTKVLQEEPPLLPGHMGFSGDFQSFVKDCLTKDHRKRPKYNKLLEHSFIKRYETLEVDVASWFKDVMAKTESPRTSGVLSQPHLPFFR
Ribosomal protein S6 kinase alpha-4 (Homo sapiens), sequence (O75676 whole entry, looked up, the tested form may be a part): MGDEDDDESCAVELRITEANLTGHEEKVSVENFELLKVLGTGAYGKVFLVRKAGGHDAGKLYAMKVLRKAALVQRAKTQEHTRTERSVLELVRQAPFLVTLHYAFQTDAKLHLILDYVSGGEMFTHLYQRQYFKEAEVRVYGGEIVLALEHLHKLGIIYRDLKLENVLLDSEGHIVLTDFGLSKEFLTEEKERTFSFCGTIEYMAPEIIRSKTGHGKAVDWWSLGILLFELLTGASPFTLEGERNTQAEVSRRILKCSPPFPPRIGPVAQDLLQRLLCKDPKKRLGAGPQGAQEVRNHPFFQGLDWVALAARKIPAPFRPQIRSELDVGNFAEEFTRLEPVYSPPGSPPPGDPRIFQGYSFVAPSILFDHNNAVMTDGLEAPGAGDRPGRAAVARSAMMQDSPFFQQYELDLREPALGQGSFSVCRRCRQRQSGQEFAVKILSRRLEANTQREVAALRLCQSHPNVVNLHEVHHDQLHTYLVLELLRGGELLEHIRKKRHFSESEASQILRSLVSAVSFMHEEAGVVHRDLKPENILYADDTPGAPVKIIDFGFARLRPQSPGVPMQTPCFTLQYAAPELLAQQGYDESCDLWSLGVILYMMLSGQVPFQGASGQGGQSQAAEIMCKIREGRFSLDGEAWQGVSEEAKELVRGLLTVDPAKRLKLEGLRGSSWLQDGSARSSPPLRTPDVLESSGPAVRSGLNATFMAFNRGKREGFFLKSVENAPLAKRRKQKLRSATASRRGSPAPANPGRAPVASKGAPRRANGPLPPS
Tyrosine-protein kinase Lyn (Homo sapiens), sequence (P07948 2-512 limits assumed): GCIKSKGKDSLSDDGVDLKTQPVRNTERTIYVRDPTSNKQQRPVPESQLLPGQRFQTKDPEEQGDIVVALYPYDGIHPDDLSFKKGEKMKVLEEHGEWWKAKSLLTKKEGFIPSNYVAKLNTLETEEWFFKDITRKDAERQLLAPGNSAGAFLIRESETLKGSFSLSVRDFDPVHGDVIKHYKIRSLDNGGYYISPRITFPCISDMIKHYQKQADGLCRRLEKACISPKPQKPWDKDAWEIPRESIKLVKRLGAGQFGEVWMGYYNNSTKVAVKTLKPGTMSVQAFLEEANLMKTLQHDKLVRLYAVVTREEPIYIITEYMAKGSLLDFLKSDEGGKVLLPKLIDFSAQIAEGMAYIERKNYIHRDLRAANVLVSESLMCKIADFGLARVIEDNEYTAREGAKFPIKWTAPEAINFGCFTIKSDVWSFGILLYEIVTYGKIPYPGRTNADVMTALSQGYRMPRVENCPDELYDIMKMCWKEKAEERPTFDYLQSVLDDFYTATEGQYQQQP
Serine/threonine-protein kinase RIO1 (Homo sapiens), sequence (Q9BRS2 whole entry, the tested form may be a part): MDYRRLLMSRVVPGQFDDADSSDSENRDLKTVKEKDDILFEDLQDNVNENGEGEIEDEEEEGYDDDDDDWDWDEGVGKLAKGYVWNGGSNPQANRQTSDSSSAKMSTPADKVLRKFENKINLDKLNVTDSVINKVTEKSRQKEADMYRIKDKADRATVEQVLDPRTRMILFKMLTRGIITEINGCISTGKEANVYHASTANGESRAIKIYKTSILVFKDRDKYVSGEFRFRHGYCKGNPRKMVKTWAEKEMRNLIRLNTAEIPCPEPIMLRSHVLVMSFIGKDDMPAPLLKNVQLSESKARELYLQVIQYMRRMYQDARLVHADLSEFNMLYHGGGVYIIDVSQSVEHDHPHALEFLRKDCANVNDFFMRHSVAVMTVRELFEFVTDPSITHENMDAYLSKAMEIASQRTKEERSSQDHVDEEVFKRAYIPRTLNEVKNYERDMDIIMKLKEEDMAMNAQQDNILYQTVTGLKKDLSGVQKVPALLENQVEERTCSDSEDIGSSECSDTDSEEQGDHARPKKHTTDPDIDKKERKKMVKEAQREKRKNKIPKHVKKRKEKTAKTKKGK

Consider `COCCN[C@H]1CC[C@H](Nc2cc(-c3csc(NCC4(C#N)CCOCC4)n3)c(Cl)cn2)CC1`, for which the results for the concentration for 50% growth inhibition (GI50) in the data set with A-431 and in the data set with OCI-AML-3 were 0.019 µM and 0.0066 µM, respectively. This molecule also had a mean residence time (MRT inf) in [1] of 29.2 h. The Activity stood at 90% in data set [2]; 95% in [3]; 85% in [4]; 87% in data set [5]; 96% in [6]; 63% in data set [7]. For the same molecule, the Activity in data set [8] came to 97%; in data set [9], 0.3%; in data set [10], 86%; in data set [11], 73%; in [12] it was 100%; in data set [13], 99%. Further, the Activity worked out at 92% in [14]; 79% in [15]; 92% in [16]; 97% in [17]; 100% in [18]. Moreover, the negative-log IC50 (pIC50) on CDK2/Cyclin A2 was 5.54.

The record behind these values is ChEMBL document CHEMBL4261600 (Eur J Med Chem, 2018).
